Reference: paper PMC7807167 (Methods (San Diego, Calif.), 2021)
Where two headings read alike, the source gives them in different places.

Experiments:
ATCC Vero E6 cells = conditions: for Cytotoxicity: Vero E6, tested range up to 50 μM
SARS-CoV-2 = assay type: cell-based; conditions: for inhibitory activity against SARS-CoV-2: concentration range tested; for anti-SARS-CoV-2 activity at 25 µM: Fig 6, Fig 7
SARS-CoV-2/MT020880 [1] = assay type: cell-based; conditions: for IC50_Viral Entry blocking assay: ‘Very wide’ = some activity at high concentrations too staggering to plot
SARS-CoV-2/MT020880 [2] = assay type: cell-based; conditions: for IC-50_Viral Spread assay: ‘Very wide’ = some activity at high concentrations too staggering to plot
3CLpro [3] = target: T1, 3CLpro (Severe acute respiratory syndrome coronavirus 2, UniProt P0DTD1); test: Preliminary compound screening for 3CLpro inhibitors; assay type: biochemical, SARS-CoV-2; conditions: four concentrations, 1–50 µM, 3CLpro 0.4 µM, TVLQ-AMC 40 µM
Method in brief: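 Duplicate wells, 25 °C. Test compound (1–50 µM) or DMSO (0 µM) preincubated about 5 min with 3CLpro (0.4 µM) in Tris-HCl pH 7.3, 1 mM EDTA. Started with TVLQ-AMC (40 µM), shaken 5 s, emission 440 nm (excitation 364 nm) read 1 min–3 h. Controls: 6–8 DMSO wells, 2 no-enzyme wells. Two replicate screens; emission normalized to 0 µM at 3 h.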

3CLpro [4] = target: T1, 3CLpro; test: 3CLpro enzyme inhibition assay; assay type: biochemical, SARS-CoV-2
Method in brief: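 Inhibitor (0–1000 µM) preincubated about 5 min with 3CLpro (0.4 µM) in Tris-HCl pH 7.3, 1 mM EDTA, triplicate, 25 °C. Started with TVLQ-AMC (40 µM) at fixed concentration, shaken 5 s. Fluorescence (excitation 364 nm) read continuously over time.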

Molecule: OC[C@H]1O[C@@H](O[C@@H]2[C@@H](CO)OC(O)(CO)[C@H]2O)[C@H](O)[C@@H](O)[C@H]1O (mixture of isomers) [Lactulose]
- Cytotoxicity (ATCC Vero E6 cells): Nontoxic within tested conc. range
- inhibitory activity against SARS-CoV-2 (SARS-CoV-2): no observed inhibitory activity
- IC50_Viral Entry blocking assay (SARS-CoV-2/MT020880 [1]): nil
- IC-50_Viral Spread assay (SARS-CoV-2/MT020880 [2]): nil

Molecule: NCC[C@H](O)C(=O)N[C@@H]1C[C@H](N)[C@@H](O[C@H]2O[C@H](CN)[C@@H](O)[C@H](O)[C@H]2O)[C@H](O)[C@H]1O[C@H]1O[C@H](CO)[C@@H](O)[C@H](N)[C@H]1O [Amikacin hydrate]
- Cytotoxicity (ATCC Vero E6 cells): Nontoxic within tested conc. range
- IC50_Viral Entry blocking assay (SARS-CoV-2/MT020880 [1]): (Very wide)
- IC-50_Viral Spread assay (SARS-CoV-2/MT020880 [2]): (Very wide)

Molecule: [H]/N=C(/N)SCCCn1cc(C2=C(c3cn(C)c4ccccc34)C(=O)NC2=O)c2ccccc21 [Bisindolylmaleimide IX]
- activity in 3CLpro screening (rate of substrate cleavage) (3CLpro [3]): significant activity
- Cytotoxicity (ATCC Vero E6 cells): Nontoxic within tested conc. range
- IC50 (3CLpro [4]): 114 ± 5.2 µM

Molecule: O=C(CCCN1CCC(O)(c2ccc(Cl)cc2)CC1)c1ccc(F)cc1 [Haloperidol]
- activity in 3CLpro screening (rate of substrate cleavage) (3CLpro [3]): very mild activity
- Cytotoxicity (ATCC Vero E6 cells): Non-toxic within tested conc. range
- anti-SARS-CoV-2 activity at 25 µM (SARS-CoV-2): 9.8%

Molecule: COCC(=O)Nc1c(I)c(C(=O)NCC(O)CO)c(I)c(C(=O)N(C)CC(O)CO)c1I (stereo not shown) [Iopromide]
- Cytotoxicity (ATCC Vero E6 cells): Nontoxic within tested conc. range
- inhibitory activity against SARS-CoV-2 (SARS-CoV-2): no observed inhibitory activity
- IC50_Viral Entry blocking assay (SARS-CoV-2/MT020880 [1]): nil
- IC-50_Viral Spread assay (SARS-CoV-2/MT020880 [2]): nil

Molecule: NC[C@@H]1O[C@H](O[C@H]2[C@@H](O)[C@H](O[C@@H]3[C@@H](O)[C@H](N)C[C@H](N)[C@H]3O[C@H]3O[C@H](CO)[C@@H](O)[C@H](O)[C@H]3N)O[C@@H]2CO)[C@H](N)[C@@H](O)[C@@H]1O [Paromomycin]
- Cytotoxicity (ATCC Vero E6 cells): Nontoxic within tested conc. range
- anti-SARS-CoV-2 activity at 25 µM (SARS-CoV-2): 2.3%
- IC-50_Viral Spread assay (SARS-CoV-2/MT020880 [2]): (Very wide)

Molecule: C[C@@H]1O[C@@H](OC[C@H]2O[C@@H](Oc3c(-c4ccc(OCCO)c(OCCO)c4)oc4cc(OCCO)cc(O)c4c3=O)[C@H](O)[C@@H](O)[C@@H]2O)[C@H](O)[C@H](O)[C@H]1O [Troxerutin]
- Cytotoxicity (ATCC Vero E6 cells): Nontoxic within tested conc. range
- anti-SARS-CoV-2 activity at 25 µM (SARS-CoV-2): 2.8%
- IC50_Viral Entry blocking assay (SARS-CoV-2/MT020880 [1]): (Very wide)
- IC-50_Viral Spread assay (SARS-CoV-2/MT020880 [2]): (Very wide)

Molecule: Ivermectin
- concentration with high cytotoxicity (ATCC Vero E6 cells; ATCC E6 Vero cells, number of nuclei counted): > 16.67 µM
- Cytotoxicity (ATCC Vero E6 cells): Toxic above 50 µM
- Percent inhibition at 50 µM (SARS-CoV-2/MT020880 [1]; viral entry assay, 50 µM): 99%
- Percent inhibition at 50 µM (SARS-CoV-2/MT020880 [2]): 46%
